Assays:
[1] = Inhibition of Hepatitis C virus genotype 2b NS3/4A protease activity; set-up: species or system Hepatitis C virus subtype 2b
In short: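 Recombinant NS3/4A protease was expressed in and purified from E. coli. Inhibition was measured by a time-resolved, internally quenched fluorescence assay at low enzyme concentration. Kis were reported.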

[2] = Plasma clearance in dog at 2 mg/kg, iv by LC/MS/MS analysis; format: ADME, organism-based, Canis lupus familiaris; set-up: dose 2 mg/kg, route intravenous
In short: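 Fasted animals received an intravenous bolus in DMSO at 1.0 ml/kg (rat), 0.1 ml/kg (dog) or 0.1 ml/kg (rhesus), with n = 3. Blood was drawn into EDTA tubes, and plasma was separated by centrifugation and stored at −70°C. Drug was quantified by LC/MS/MS after protein precipitation.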

In the case of CC[C@@H]1C[C@]1(NC(=O)[C@@H]1C[C@@H]2CN1C(=O)[C@H](C(C)(C)C)NC(=O)OCC(C)(C)CCCCc1cccc3c1CN(C3)C(=O)O2)C(=O)NS(=O)(=O)C1CC1 [VANIPREVIR], the Ki [1] is reported as 1.4 nM and the clearance [2] is reported as 11 mL/min/kg.
